The structures appear in SMILES notation.

Experimental findings from ChEMBL document CHEMBL4350993, “Dipropargyl substituted diphenylpyrimidines as dual inhibitors of monoamine oxidase and acetylcholinesterase” (Eur J Med Chem, 2019) are described below.

One test is filed under the species Homo sapiens. Put plainly: Selectivity index, ratio of IC50 for human recombinant microsomal MAO- A expressed in baculovirus infected BTI-TN-5B1- 4 cells using p-tyramine as substrate to IC50 for human recombinant microsomal MAO- B expressed in baculovirus infected BTI-TN-5B1- 4 cells using p-tyramine as substrate by horse radish peroxidase/Amplex red reagent based fluorescence assay. In outline: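 Recombinant hMAO-A (1.1 µg) or hMAO-B (7.5 µg) preincubated with inhibitor over a concentration range for 30 min at 37 °C in 0.05 M sodium phosphate, pH 7.4. Reaction started with 1 mM p-tyramine, 200 µM Amplex Red and 1 U/mL HRP (final concentrations). H₂O₂ was read by fluorescence (ex 545/em 590 nm) after 30 min dark incubation. Background without enzyme was subtracted; vehicle served as control.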

Test [1] concerns the target T1, Amine oxidase [flavin-containing] B (Homo sapiens, UniProt P27338).
T1 sequence (P27338 whole entry): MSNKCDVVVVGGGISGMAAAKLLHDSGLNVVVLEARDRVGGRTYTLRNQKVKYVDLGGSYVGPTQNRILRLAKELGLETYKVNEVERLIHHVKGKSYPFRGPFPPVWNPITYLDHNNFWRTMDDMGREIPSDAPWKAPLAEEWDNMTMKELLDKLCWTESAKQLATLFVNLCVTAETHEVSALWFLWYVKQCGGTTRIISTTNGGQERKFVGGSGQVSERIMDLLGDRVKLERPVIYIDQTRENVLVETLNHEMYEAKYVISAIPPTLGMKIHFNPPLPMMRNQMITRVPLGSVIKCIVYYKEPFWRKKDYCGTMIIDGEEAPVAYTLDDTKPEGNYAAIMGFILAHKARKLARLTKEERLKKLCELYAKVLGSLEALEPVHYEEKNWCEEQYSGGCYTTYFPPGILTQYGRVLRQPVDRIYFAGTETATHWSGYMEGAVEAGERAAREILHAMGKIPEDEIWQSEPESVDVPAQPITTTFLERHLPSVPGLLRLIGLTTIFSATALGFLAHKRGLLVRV
In words: Inhibition of human recombinant microsomal MAO-B expressed in baculovirus infected BTI-TN-5B1-4 cells assessed as reduction in production of H202 using p-tyramine as substrate incubated for 30 mins followed by substrate addition by horse radish peroxidase/Amplex red reagent based fluorescence assay. Format: cell-based.

The next test concerns the target Acetylcholinesterase (Electrophorus electricus, UniProt O42275). In words: Inhibition of electric eel AChE assessed as reduction in production of H202 using acetylcholine as substrate incubated for 15 mins followed by substrate addition by horse radish peroxidase/Amplex red reagent based fluorescence assay.
Test [2] addresses T2, Amine oxidase [flavin-containing] A (Homo sapiens, UniProt P21397).
T2 sequence (P21397 whole entry): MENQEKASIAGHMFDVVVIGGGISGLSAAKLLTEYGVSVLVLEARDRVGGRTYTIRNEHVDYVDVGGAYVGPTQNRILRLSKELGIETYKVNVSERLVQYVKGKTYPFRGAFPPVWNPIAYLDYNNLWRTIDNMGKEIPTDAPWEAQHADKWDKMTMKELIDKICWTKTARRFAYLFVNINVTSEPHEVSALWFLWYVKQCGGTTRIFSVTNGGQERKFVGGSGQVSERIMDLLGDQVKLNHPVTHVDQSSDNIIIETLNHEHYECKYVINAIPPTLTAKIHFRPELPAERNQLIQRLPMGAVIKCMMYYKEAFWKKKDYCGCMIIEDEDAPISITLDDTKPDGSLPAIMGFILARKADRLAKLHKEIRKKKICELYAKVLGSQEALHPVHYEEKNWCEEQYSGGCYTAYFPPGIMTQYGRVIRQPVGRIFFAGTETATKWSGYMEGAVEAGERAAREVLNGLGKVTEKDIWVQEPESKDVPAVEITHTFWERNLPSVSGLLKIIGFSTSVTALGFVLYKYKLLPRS
Put plainly: Inhibition of human recombinant microsomal MAO-A expressed in baculovirus infected BTI-TN-5B1-4 cells assessed as reduction in production of H202 using p-tyramine as substrate incubated for 30 mins followed by substrate addition by horse radish peroxidase/Amplex red reagent based fluorescence assay. The format is cell-based.

Test [3] deals with T2, Amine oxidase [flavin-containing] A. In words: Inhibition of human recombinant microsomal MAO- A expressed in baculovirus infected BTI-TN-5B1- 4 cells assessed as reduction in production of H202 at 50 uM using p-tyramine as substrate incubated for 30 mins followed by substrate addition by horse radish peroxidase/Amplex red reagent based fluorescence assay. The conditions noted are these: 0.5 h. In outline:
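Recombinant hMAO-A (1.1 µg protein) preincubated 30 min at 37 °C with test compound in 0.05 M sodium phosphate, pH 7.4. Reaction started with (final) 200 µM Amplex Red, 1 U/mL HRP and 1 mM p-tyramine. After 30 min in the dark, H2O2 read by fluorescence (ex 545/em 590 nm) at 37 °C. Background without enzyme subtracted; vehicle control.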

Sequence of Acetylcholinesterase (O42275 whole entry): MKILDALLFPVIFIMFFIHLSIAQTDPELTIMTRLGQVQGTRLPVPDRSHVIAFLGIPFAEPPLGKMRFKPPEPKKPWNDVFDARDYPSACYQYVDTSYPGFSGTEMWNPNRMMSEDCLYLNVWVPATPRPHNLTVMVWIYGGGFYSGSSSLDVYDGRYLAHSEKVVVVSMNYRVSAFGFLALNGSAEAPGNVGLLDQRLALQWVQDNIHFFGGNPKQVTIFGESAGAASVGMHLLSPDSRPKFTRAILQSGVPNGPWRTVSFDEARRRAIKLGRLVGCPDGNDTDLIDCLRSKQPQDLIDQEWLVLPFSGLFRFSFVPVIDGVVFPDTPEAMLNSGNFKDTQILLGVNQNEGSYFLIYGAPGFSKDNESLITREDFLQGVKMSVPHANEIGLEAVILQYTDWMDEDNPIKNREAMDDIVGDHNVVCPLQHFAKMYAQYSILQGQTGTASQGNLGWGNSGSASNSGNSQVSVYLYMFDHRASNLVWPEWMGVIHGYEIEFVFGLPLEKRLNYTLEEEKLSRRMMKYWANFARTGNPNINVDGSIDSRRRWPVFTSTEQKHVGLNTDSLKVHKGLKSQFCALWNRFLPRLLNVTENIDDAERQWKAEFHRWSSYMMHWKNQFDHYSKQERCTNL

Broadly, the IC50 is the concentration needed to halve the response being measured. Turning to `C#CCOc1ccc(-c2cc(-c3cccc(OCC#C)c3)nc(-c3ccccc3)n2)cc1`, the Ratio IC50 in the test listed under Homo sapiens was found to be 1.5. In addition, the values for the IC50 (in test [1]; on Acetylcholinesterase; in test [2] (read-out: IC50)) were 17.7 µM, 4.39 µM and 25.8 µM, respectively.

Regarding `C#CCOc1ccc(-c2cc(-c3ccc(OCC#C)cc3)nc(C)n2)cc1`, the Ratio IC50 in the test filed under Homo sapiens stood at 4.4. For the same compound, the figures for the IC50 (in test [1]; on Acetylcholinesterase; in test [2] (read-out: IC50)) were 7.83 µM, 1.76 µM and 34.1 µM, respectively.

For `C#CCOc1ccc(-c2cc(-c3ccccc3OCC#C)nc(N)n2)cc1`, the Ratio IC50 in the test listed under Homo sapiens is 1.3. Further, the IC50 in test [1] stood at 22.1 µM; at Acetylcholinesterase, 1.81 µM; in test [2] (read-out: IC50), 28.6 µM.

As usually defined, the inhibition is the drop in the measured response relative to a control, in per cent. On to `C#CCOc1ccccc1-c1cc(-c2ccccc2OCC#C)nc(-c2ccccc2)n1`, for which the Ratio IC50 in the test filed under Homo sapiens is greater than 4. The IC50 was 13.8 µM in test [1], 8.12 µM at Acetylcholinesterase and “Not Active” in test [2] (bti-tn-5b1-4). Further, the inhibition at 50 µM in test [3] was less than 50%.

Regarding `C#CCOc1cccc(-c2cc(-c3cccc(OCC#C)c3)nc(N)n2)c1`, in the test listed under Homo sapiens, the Ratio IC50 is greater than 3. In addition, the results for the IC50 (in test [1]; on Acetylcholinesterase; in test [2] (bti-tn-5b1-4)) were 22.1 µM, 6.99 µM and “Not Active”, respectively. In addition, the inhibition at 50 µM in test [3] was less than 50%.

`C#CCOc1ccc(-c2cc(-c3cccc(OCC#C)c3)nc(C)n2)cc1`: the Ratio IC50 in the test filed under Homo sapiens stood at 2.6. The IC50 in test [1] was 8.09 µM; at Acetylcholinesterase, 5.88 µM; in test [2] (read-out: IC50), 21.1 µM.

Take `C#CCOc1ccc(-c2cc(-c3ccccc3OCC#C)nc(C)n2)cc1`: the Ratio IC50 in the test listed under Homo sapiens stood at 1.3. Also, the IC50 was 18.1 µM in test [1], 2.56 µM on Acetylcholinesterase and 23.2 µM in test [2] (read-out: IC50).

Take `C#CCOc1ccc(-c2cc(-c3ccc(OCC#C)c(OC)c3)nc(N)n2)cc1`: the Ratio IC50 in the test listed under Homo sapiens was greater than 3. The concentration for half-maximal inhibition (IC50) was 20 µM in test [1], 4.58 µM on Acetylcholinesterase and “Not Active” in test [2] (bti-tn-5b1-4). In test [3], the inhibition at 50 µM was less than 50%.

Regarding `C#CCOc1ccc(-c2cc(-c3ccc(OCC#C)c(OCC)c3)nc(-c3ccccc3)n2)cc1`, in the test filed under Homo sapiens, the Ratio IC50 was greater than 2. Moreover, the values for the IC50 (in test [1]; on Acetylcholinesterase; in test [2] (bti-tn-5b1-4)) were 29 µM, 6.94 µM and “Not Active”, respectively. The inhibition at 50 µM in test [3] is less than 50%.

As for `C#CCOc1cccc(-c2cc(-c3cccc(OCC#C)c3)nc(-c3ccccc3)n2)c1`, the Ratio IC50 in the test listed under Homo sapiens was greater than 3. The IC50 in test [1] was 23.4 µM; at Acetylcholinesterase, 6.73 µM; in test [2] (bti-tn-5b1-4) it was “Not Active”. Besides, the inhibition at 50 µM in test [3] was less than 50%.

For the compound `C#CCOc1ccc(-c2cc(-c3ccccc3OCC#C)nc(-c3ccccc3)n2)cc1`, the Ratio IC50 in the test filed under Homo sapiens worked out at 1.5. The IC50 stood at 14.4 µM in test [1], 7.25 µM on Acetylcholinesterase and 22 µM in test [2] (read-out: IC50).

Turning to `C#CCOc1ccc(-c2cc(-c3ccc(OCC#C)c(OCC)c3)nc(C)n2)cc1`, the Ratio IC50 in the test filed under Homo sapiens was greater than 5. Also, the IC50 in test [1] is 11 µM; at Acetylcholinesterase, 6.38 µM; in test [2] (bti-tn-5b1-4), “Not Active”. Further, in test [3], the inhibition at 50 µM was less than 50%.

Turning to `C#CCOc1ccc(-c2cc(-c3ccc(OCC#C)c(OC)c3)nc(C)n2)cc1`, in the test listed under Homo sapiens, the Ratio IC50 came to 1.2. Further, the IC50 was 21.1 µM in test [1], 5.92 µM on Acetylcholinesterase and 25 µM in test [2] (read-out: IC50).

For `C#CCOc1ccc(-c2cc(-c3ccc(OCC#C)c(OCC)c3)nc(N)n2)cc1`, the Ratio IC50 in the test listed under Homo sapiens is greater than 4. Further, the figures for the IC50 (in test [1]; on Acetylcholinesterase; in test [2] (bti-tn-5b1-4)) were 14 µM, 7.05 µM and “Not Active”, respectively. Also, in test [3], the inhibition at 50 µM was less than 50%.

As to `C#CCOc1ccccc1-c1cc(-c2ccccc2OCC#C)nc(N)n1`, the Ratio IC50 in the test listed under Homo sapiens is greater than 5. Also, the figures for the IC50 (in test [1]; on Acetylcholinesterase; in test [2] (bti-tn-5b1-4)) were 11.1 µM, 5.19 µM and “Not Active”, respectively. Also, in test [3], the inhibition at 50 µM was less than 50%.

For the compound `C#CCOc1ccc(-c2cc(-c3ccc(OCC#C)cc3)nc(-c3ccccc3)n2)cc1`, in the test filed under Homo sapiens, the Ratio IC50 was 2.1. Also, the IC50 in test [1] turned out to be 12.3 µM; on Acetylcholinesterase it was 7.53 µM; in test [2] (read-out: IC50), 25.6 µM.

Consider `C#CCOc1ccc(-c2cc(-c3ccc(OCC#C)c(OC)c3)nc(-c3ccccc3)n2)cc1`, for which the Ratio IC50 in the test filed under Homo sapiens came to 1.6. Further, the IC50 in test [1] was 15.7 µM; on Acetylcholinesterase it was 6.99 µM; in test [2] (read-out: IC50), 24.9 µM.
